Source: ChEMBL document CHEMBL1145243, “Synthesis and bladder smooth muscle relaxing properties of substituted 3-amino-4-aryl-(and aralkyl-)cyclobut-3-ene-1,2-diones” (Bioorg Med Chem Lett, 2005)

Legend:
Assay type in all cases: functional
[1] = organism: Rattus norvegicus; experiment: In vitro inhibitory concentration required to relax KCl-induced contractions in rat bladder detrusor muscle strips
[2] = organism: Rattus norvegicus; experiment: Percent of reversal of rat bladder detrusor muscle relaxation (resulting from compound treatment) by addition of glyburide
[3] = organism: Rattus norvegicus; experiment: In vitro inhibitory concentration required to relax KCl-induced contractions in rat aortic rings; settings: Aorta
Procedure, shortened: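 Rat aortic rings were contracted with KCl and then exposed to drug. The value is the drug concentration (μM) that relaxed the KCl-induced contraction by 50%, reported ± SE.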

[4] = Rattus norvegicus, read-out: IC50

Compound	IC50 [1, 4] [µM]	Reversal [2] [%]	IC50 [3] [µM]	IC50 [1]
COc1ccc(Cc2c(NC(C)C(C)(C)C)c(=O)c2=O)cc1 (stereo not given)	> 30	0		
C[C@@H](Nc1c(Nc2ccc(C#N)cc2)c(=O)c1=O)C(C)(C)C	0.37	110	0.064	
CCC(C)(C)/N=c1/c(-c2cccc(OC)c2)c(O)c1=O	> 30			Contracted
CC(Nc1c(/C=C/c2ccc(C#N)cc2)c(=O)c1=O)C(C)(C)C (stereo not given)	2.94	0		
CCC(C)(C)Nc1c(-c2cccnc2)c(=O)c1=O	> 30	0		
CC(=O)C(c1ccc(C(F)(F)F)cc1)c1c(NC(C)C(C)(C)C)c(=O)c1=O (stereo not given)	16.2	0		
CCC(C)(C)/N=c1/c(-c2ccc(OC)cc2)c(O)c1=O	2.5	0	37.6	
COc1ccc(-c2c(NCC(C)c3ccccc3)c(=O)c2=O)cc1 (stereo not given)	> 30	0		
CCC(C)(C)Nc1c(-c2ccc(OCCCc3ccccc3)cc2)c(=O)c1=O				Contracted
COc1ccc(-c2c(N(C)C(C)C)c(=O)c2=O)cc1	12	0	46.2	
CC(Nc1c(/C=C/c2ccc(Br)cc2)c(=O)c1=O)C(C)(C)C (stereo not given)	> 30	25		
COc1ccc(C(C(C)=O)c2c(NC(C)C(C)(C)C)c(=O)c2=O)cc1 (stereo not given)	> 30	0		
COc1ccc(-c2c(NCCc3cccc(C(F)(F)F)c3)c(=O)c2=O)cc1	> 30	0		
CCc1cc(C#N)ccc1Nc1c(N[C@H](C)C(C)(C)C)c(=O)c1=O	0.09	77	0.017	
CC(Nc1c(Cc2ccc(C#N)cc2)c(=O)c1=O)C(C)(C)C (stereo not given)	> 30	0		
COc1ccc(-c2c(NC(C)c3ccccc3)c(=O)c2=O)cc1 (stereo not given)	27	0		
